Data reported in ChEMBL document CHEMBL3407477, “Synthesis and biological evaluation of compact, conformationally constrained bifunctional opioid agonist - neurokinin-1 antagonist peptidomimetics” (Eur J Med Chem, 2015).
Active and inactive are the calls of the source.

Legend:
[1] = test system: Rattus norvegicus; test: Toxicity in Wistar rat assessed as seizures at 9.5 nmol, iv; type: organism-based; conditions: in vivo
[2] = test system: Rattus norvegicus; test: Antinociceptive activity in Wistar rat up to 1.21 umol/kg, iv after 30 mins by tail flick test; type: functional, organism-based
[3] = test system: Rattus norvegicus; test: Toxicity in Wistar rat assessed as death at 9.5 nmol, iv; type: organism-based; conditions: in vivo
[4] = organism: Rattus norvegicus; test: Antinociceptive activity in Wistar rat at 1 to 50 nmol, it after 30 mins by tail flick test; type: functional, organism-based
In short: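 Male Wistar rats (250-300 g), naive, with chronic i.t. catheters inserted through the atlanto-occipital membrane to L4-L6 under pentobarbital anaesthesia. Tested on day 7 after implantation. Drug in water for injection was given as a single 5 µl i.t. injection, then 10 µl flush. Tail-flick (light-bulb heat at two-thirds tail length, 9 s cut-off) was read 30 min post-dose. Values are %MPE vs baseline; 7-12 rats/group; ANOVA/Bonferroni.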

[5] = organism: Rattus norvegicus; test: Reduction of hyperalgesia in Wistar rat chronic constriction injury model at 1 nmol, it measured 7 days post CCI challenge by cold plate test; type: functional, organism-based
In short: (§1)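 In catheterized male Wistar rats with sciatic CCI, a single i.t. dose in water for injection was given on day 7. Thermal hyperalgesia was measured 30 min later as latency to hind-paw shake on a 5 °C cold plate. Data are %MPE, 6-12 rats/group, ANOVA with Bonferroni.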

[6] = organism: Rattus norvegicus; test: Antiallodynic effect in Wistar rat chronic constriction injury model at 0.1 to 1 nmol, it measured 7 days post CCI challenge by Von Frey test; type: functional, organism-based
In short: (§2)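 Male Wistar rats (300-350 g) with i.t. catheters (L4-L6) had CCI made by four loose silk ligatures on the right sciatic nerve. On day 7 they received a single i.t. dose in water for injection. Mechanical allodynia was measured 30 min later with an automatic von Frey device (0.5-26 g) on the midplantar hind paw. Data are %MPE, 6-12 rats/group, ANOVA with Bonferroni.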

[7] = target: Substance-P receptor (Homo sapiens, UniProt P25103); test: Displacement of [3H]SP from human NK1 receptor expressed in CHO cells after 20 mins by liquid scintillation counting analysis; type: cell-based
Sequence of Substance-P receptor (P25103 whole entry): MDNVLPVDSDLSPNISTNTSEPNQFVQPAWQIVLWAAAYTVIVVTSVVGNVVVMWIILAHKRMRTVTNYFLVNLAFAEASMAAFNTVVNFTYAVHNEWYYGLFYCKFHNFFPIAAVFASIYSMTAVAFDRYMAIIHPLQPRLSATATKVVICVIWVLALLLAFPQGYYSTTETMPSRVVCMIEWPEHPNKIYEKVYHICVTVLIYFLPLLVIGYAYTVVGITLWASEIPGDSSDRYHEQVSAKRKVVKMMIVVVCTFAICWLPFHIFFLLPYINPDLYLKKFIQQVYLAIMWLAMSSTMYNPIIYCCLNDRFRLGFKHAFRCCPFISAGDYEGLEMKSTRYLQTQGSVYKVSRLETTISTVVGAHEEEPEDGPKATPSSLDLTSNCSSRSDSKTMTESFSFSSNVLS
In short: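 Membranes from hNK1/CHO cells (20 µg) were incubated with 0.4 nM [3H]SP and six test concentrations in duplicate. Buffer was 50 mM Tris pH 7.4 with 5 mM MgCl2, bacitracin, bestatin, captopril and PMSF, for 20 min at 25 °C. Nonspecific binding was defined with 10 µM SP. Samples were filtered on PEI-soaked GF/B, counted by scintillation, three independent experiments. Ki by Cheng-Prusoff from nonlinear-regression IC50.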

[8] = target: Delta-type opioid receptor (Rattus norvegicus, UniProt P33533); test: Displacement of [3H]DSLET from rat brain DOR after 2 hrs
Sequence of Delta-type opioid receptor (Rattus norvegicus, UniProt P33533) (P33533 whole entry): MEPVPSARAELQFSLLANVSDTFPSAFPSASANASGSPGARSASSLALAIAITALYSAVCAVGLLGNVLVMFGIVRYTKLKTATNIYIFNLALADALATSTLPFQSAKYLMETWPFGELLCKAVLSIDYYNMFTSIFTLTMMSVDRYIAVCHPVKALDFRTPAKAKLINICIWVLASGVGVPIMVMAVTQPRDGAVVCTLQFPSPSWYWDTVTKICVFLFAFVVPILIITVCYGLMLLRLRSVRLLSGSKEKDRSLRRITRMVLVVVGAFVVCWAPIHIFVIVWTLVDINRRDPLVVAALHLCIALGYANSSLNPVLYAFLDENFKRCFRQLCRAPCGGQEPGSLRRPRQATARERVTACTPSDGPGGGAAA
In short: (§3)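 Rat brain membranes were incubated 2 h at 0 °C with 0.72 nM [3H]DAMGO (MOR) or 0.78 nM [3H]DSLET (DOR). IC50 came from log-dose displacement curves.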

[9] = target: Mu-type opioid receptor (Cavia porcellus, UniProt P97266); test: Activation of MOR in guinea pig ileum; type: tissue-based
Sequence of Mu-type opioid receptor (Cavia porcellus, UniProt P97266) (P97266 whole entry): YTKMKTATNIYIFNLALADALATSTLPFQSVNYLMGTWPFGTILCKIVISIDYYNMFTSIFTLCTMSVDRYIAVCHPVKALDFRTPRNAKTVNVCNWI
In short: (§4)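 Isolated guinea pig ileum (MOR) and mouse vas deferens (DOR) bioassays. A [Leu5]enkephalin standard dose-response curve was run on each tissue preparation, and test IC50 values were normalized to it. Values are means of 3-4 experiments.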

[10] = organism: Rattus norvegicus; test: Selectivity ratio of Ki for rat brain DOR to Ki for rat brain MOR
[11] = target: Mu-type opioid receptor (Rattus norvegicus, UniProt P33535); test: Displacement of [3H]DAMGO from rat brain MOR after 2 hrs; in short: as §3
Sequence of Mu-type opioid receptor (Rattus norvegicus, UniProt P33535) (P33535 whole entry): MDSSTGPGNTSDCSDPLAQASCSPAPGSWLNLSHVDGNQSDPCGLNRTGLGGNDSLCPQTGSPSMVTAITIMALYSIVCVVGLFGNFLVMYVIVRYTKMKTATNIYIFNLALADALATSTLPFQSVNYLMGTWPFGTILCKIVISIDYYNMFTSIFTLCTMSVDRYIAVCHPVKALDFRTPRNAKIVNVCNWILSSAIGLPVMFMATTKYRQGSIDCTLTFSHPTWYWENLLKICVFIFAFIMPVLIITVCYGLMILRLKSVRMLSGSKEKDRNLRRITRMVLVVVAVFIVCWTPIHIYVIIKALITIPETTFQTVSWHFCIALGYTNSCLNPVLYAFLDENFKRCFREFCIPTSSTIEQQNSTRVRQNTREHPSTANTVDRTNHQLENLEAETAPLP

[12] = target: Delta-type opioid receptor (Mus musculus, UniProt P32300); test: Activation of DOR in mouse vas deferens; in short: as §4
Sequence of Delta-type opioid receptor (Mus musculus, UniProt P32300) (P32300 whole entry): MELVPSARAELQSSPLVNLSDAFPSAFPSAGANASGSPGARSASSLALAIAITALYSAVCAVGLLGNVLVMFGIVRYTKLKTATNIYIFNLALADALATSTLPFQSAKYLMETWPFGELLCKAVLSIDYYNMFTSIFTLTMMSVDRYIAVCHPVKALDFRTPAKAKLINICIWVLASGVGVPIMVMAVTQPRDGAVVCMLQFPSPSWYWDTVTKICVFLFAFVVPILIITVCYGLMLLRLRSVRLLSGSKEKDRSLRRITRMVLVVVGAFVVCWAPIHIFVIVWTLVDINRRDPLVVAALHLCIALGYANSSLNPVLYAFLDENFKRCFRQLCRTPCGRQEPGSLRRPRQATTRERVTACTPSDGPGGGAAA

[13] = organism: Rattus norvegicus; test: Antinociceptive activity in Wistar rat at 0.1 nmol, it after 30 mins by tail flick test; type: functional
In short: (§5)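 Naive male Wistar rats (250-300 g) with i.t. catheters received a single i.t. injection in water for injection (5 µl plus 10 µl flush), 7 days after catheter implantation. Tail-flick latency to a light-bulb heat stimulus at two-thirds of tail length was read 30 min post-dose (timepoints up to 180 min), with a 9 s cut-off. Data are %MPE = (TL-BL)/(cut-off-BL)×100, 7-12 rats/group, ANOVA with Bonferroni.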

[14] = organism: Rattus norvegicus; test: Toxicity in Wistar rat chronic constriction injury model at 1 nmol, it measured 7 days post CCI challenge; type: organism-based; conditions: in vivo, icv_or_intrathecal, 168 h
[15] = test system: Mus musculus; test: Antinociceptive activity in C57Bl6 mouse at 1.21 umol/kg, iv after 30 mins by tail flick test; type: functional, organism-based
In short: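 Male C57Bl6 mice (25-28 g) received a single i.v. dose dissolved in saline or water for injection. Radiant-heat tail-flick latency was measured at 5, 15, 30, 60, 120 and 180 min, with a 7 s cut-off. Data are %MPE, 6-8 mice/group.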

[16] = organism: Rattus norvegicus; test: Antinociceptive activity in Wistar rat at 0.001 to 0.1 nmol, it after 30 mins to 2 hrs by tail flick test; type: functional, organism-based
[17] = organism: Rattus norvegicus; test: Antiallodynic effect in Wistar rat chronic constriction injury model at 0.001 to 1 nmol, it measured 7 days post CCI challenge by Von Frey test; type: functional, organism-based; in short: as §2
[18] = organism: Rattus norvegicus; test: Toxicity in Wistar rat chronic constriction injury model at 9.5 nmol, it measured 7 days post CCI challenge; type: organism-based; conditions: in vivo, icv_or_intrathecal, 168 h
[19] = organism: Rattus norvegicus; test: Antinociceptive activity in Wistar rat at 0.1 to 1 nmol, it after 30 mins by tail flick test; type: functional, organism-based; in short: as §5
[20] = test system: Rattus norvegicus; test: Antiallodynic effect in Wistar rat chronic constriction injury model assessed as tolerance to neuropathic pain at 1 nmol, it qd for 6 days administered from 7 days post CCI challenge to day 13 by Von Frey test; type: functional, organism-based
In short: (§6)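 CCI Wistar rats received once-daily i.t. injections (morphine 3.5 nmol, hybrids 1 nmol, in water for injection) from day 7 to day 13 after CCI. Von Frey and 5 °C cold plate tests were run 30 min after each dose. Data are %MPE and AUC, 12-16 rats/group, ANOVA with Bonferroni.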

[21] = test system: Rattus norvegicus; test: Antinociceptive activity in it dosed Wistar rat after 30 mins by tail flick test; type: functional; in short: as §5
[22] = organism: Rattus norvegicus; test: Antiallodynic effect in Wistar rat chronic constriction injury model at 1 nmol, it measured 7 days post CCI challenge by Von Frey test; type: functional; in short: as §2
[23] = test system: Rattus norvegicus; test: Antiallodynic effect in Wistar rat chronic constriction injury model assessed as tolerance to neuropathic pain at 1 nmol, it qd for 6 days administered from 7 days post CCI challenge to day 13 by cold plate test; type: functional, organism-based; in short: as §6
[24] = test system: Rattus norvegicus; test: Reduction of hyperalgesia in it dosed Wistar rat measured 7 days post CCI challenge by cold plate test; type: functional; in short: as §1
[25] = organism: Rattus norvegicus; test: Antinociceptive activity in Wistar rat at 1 nmol, it after 30 mins by tail flick test; type: functional; in short: as §5
[26] = test system: Rattus norvegicus; test: Antiallodynic effect in it dosed Wistar rat measured 7 days post CCI challenge by Von Frey test; type: functional; in short: as §2

`CC(=O)N[C@H]1Cc2ccccc2CN(CC(=O)N(C)Cc2cc(C(F)(F)F)cc(C(F)(F)F)c2)C1=O` was tested, and the Activity [1] was “Toxic”, the Activity [2] was “inactive” and the Activity [3] was “Toxic”. The Activity [4] was “Active”, the Activity [5] was “Active” and the Activity [6] was “Active”.

For `Cc1cc(O)cc(C)c1C[C@H](N)C(=O)N[C@H](CCCNC(=N)N)C(=O)N[C@H]1Cc2ccccc2CN(CCC(=O)N(Cc2ccccc2)CC(C)C)C1=O`, the Ki [7] was 308 nM.

Compound `Cc1cc(O)cc(C)c1C[C@H](N)C(=O)N[C@H](CCCNC(=N)N)C(=O)N[C@H]1Cc2ccccc2CN(CC(=O)NCc2ccccc2)C1=O` has a Ki [8] of 0.62 nM, a Ki [7] of 6190 nM and an IC50 [9] of 4.44 nM. The Ratio Ki [10] was 4.4, the Ki [11] was 0.14 nM and the IC50 [12] was 3.5 nM.

Work on `Cc1cc(O)cc(C)c1C[C@H](N)C(=O)N[C@H](CCCNC(N)=O)C(=O)N[C@H]1Cc2ccccc2CN(CCC(=O)N(C)Cc2ccccc2)C1=O` yielded a Ki [8] of 0.48 nM, a Ki [7] of 3000 nM and an IC50 [9] of 0.96 nM. The Ratio Ki [10] was 1.7, the Ki [11] was 0.28 nM and the IC50 [12] was 0.33 nM.

For `Cc1cc(O)cc(C)c1C[C@H](N)C(=O)N[C@H](CCCNC(=N)N)C(=O)N[C@H]1Cc2ccccc2CN(CCC(N)=O)C1=O`, the MPE [13] was 99.7%, the Activity [14] was “Toxic” and the Activity [15] was “Active”. The Ratio Ki [10] was 12.7, the Activity [16] was “Active” and the Activity [5] was “Active”. For the same compound, the Activity [17] was “Active”.

Work on `Cc1cc(O)cc(C)c1C[C@H](N)C(=O)N[C@H](CCCNC(=N)N)C(=O)N[C@H]1Cc2ccccc2CN(CCC(=O)N(Cc2cc(C(F)(F)F)cc(C(F)(F)F)c2)CC(C)C)C1=O` yielded a Ki [7] of 743 nM.

`Cc1cc(O)cc(C)c1C[C@H](N)C(=O)N[C@H](CCCNC(=N)N)C(=O)N[C@H]1Cc2ccccc2CN(CC(=O)N(C)Cc2cc(C(F)(F)F)cc(C(F)(F)F)c2)C1=O` was tested, and the Activity [18] was “Toxic”, the Activity [19] was “Active” and the Activity [20] was “Active”. For the same compound, the Activity [14] was “Non-toxic”, the ED50 [21] was 1.66 nmol and the MPE [22] was 60%. The Activity [23] was “Active”, the Ratio Ki [10] was 25 and the ED50 [24] was 1.14 nmol. For the same compound, the Activity [5] was “Active”, the MPE [25] was 30% and the Activity [6] was “Active”. For the same compound, the ED50 [26] was 1.05 nmol.
